This passage reports Kd(app) and Ratio results from ChEMBL document CHEMBL2311306, “The precise chemical-physical nature of the pharmacore in FK506 binding protein inhibition: ElteX, a New class of nanomolar FKBP12 ligands” (J Med Chem, 2013).

The first test deals with Peptidyl-prolyl cis-trans isomerase FKBP1A (Homo sapiens) (UniProt P62942). Put plainly: Apparent binding affinity to FKBP12 PPI domain (unknown origin) in PBS at pH 7 by fluorescence spectrophotometric analysis relative to FK506. The method in brief: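 FKBP12, final 1 µM, diluted from a PBS stock (pH 7.4, 0.15 M NaCl) into phosphate buffer at 15 °C. Ligand 1–200 nM, final DMSO <0.3% v/v. Intrinsic Trp fluorescence quenching: excitation 280 nm, emission 325 nm, ligand-only spectra subtracted. Apparent Kd fitted from intensity versus ligand concentration, expressed as ratio to FK506 under identical conditions. At least 2 replicates, 3–4 at low concentrations.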
Sequence of Peptidyl-prolyl cis-trans isomerase FKBP1A (Homo sapiens) (P62942 whole entry, the tested form may be a part): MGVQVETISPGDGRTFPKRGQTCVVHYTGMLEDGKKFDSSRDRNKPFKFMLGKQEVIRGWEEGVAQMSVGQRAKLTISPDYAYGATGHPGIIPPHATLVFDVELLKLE
Regarding `O=C(C(=O)N1CCCC[C@H]1C(=O)NCCCc1ccccc1)c1ccccc1`, the Kd(app) was found to be 0.5.

Another test shares this target. The test can be described thus: Binding affinity to FKBP12 PPI domain (unknown origin) in water bulk solution by fluorescence spectrophotometric analysis relative to FK506.
Regarding `C=CC[C@@H]1/C=C(\C)C[C@H](C)C[C@H](OC)[C@H]2O[C@@](O)(C(=O)C(=O)N3CCCC[C@H]3C(=O)O[C@H](/C(C)=C/[C@@H]3CC[C@@H](O)[C@H](OC)C3)[C@H](C)[C@@H](O)CC1=O)[C@H](C)C[C@@H]2OC`, the Ratio is 1.
Same read-out and setting: next, `CCC[C@H](CCc1ccccc1)OC(=O)[C@@H]1CCCCN1C(=O)C(=O)c1ccccc1`: 1.6; `CO[C@H]1C[C@@H]2CC[C@@H](C)[C@@](O)(O2)C(=O)C(=O)N2CCCC[C@H]2C(=O)O[C@H]([C@H](C)C[C@@H]2CC[C@@H](O)[C@H](OC)C2)CC(=O)[C@H](C)/C=C(\C)[C@@H](O)[C@@H](OC)C(=O)[C@H](C)C[C@H](C)/C=C/C=C/C=C/1C`: 0.5; `CCC(C)(C)C(=O)C(=O)N1CCCC[C@H]1C(=O)O[C@H](CCc1ccccc1)c1ccccc1`: 25.
The same measure, in the same setting: then `CCC[C@@H](CCc1ccccc1)OC(=O)[C@@H]1CCCCN1C(=O)C(=O)c1ccccc1`, with 1.1.
Same read-out and setting: next, `CCCC(CCc1ccccc1)NC(=O)[C@@H]1CCCCN1C(=O)C(=O)c1ccccc1` (mixture of isomers): 5.
As to `CCC(C)(C)C(=O)C(=O)N1CCCC[C@H]1C(=O)O[C@@H](CCc1ccccc1)c1ccccc1`, the Ratio stood at 750.
Still for that read-out and setting: then `COc1cc(OC)c(C(=O)C(=O)N2CCCC[C@H]2C(=O)OC(CCCc2ccccc2)CCCc2ccncc2)c(OC)c1` (some centres undefined), with 1.2.
